Here are results for eight compounds from ChEMBL document CHEMBL1909586 (Eur J Med Chem, 2011).

Each structure is given as a SMILES string.

In data set [1] the target is T1, Acetylcholinesterase (Homo sapiens, UniProt P22303). Put plainly: Inhibition of human […] recombinant AChE after 20 mins using acetylthiocholine iodide as a substrate by Ellman's assay. A general note: DTNB colorimetry detects thiols as they appear.
Another data set concerns the target Cholinesterase (Homo sapiens, UniProt P06276). The experiment in a line: Inhibition of human serum recombinant BChE after 20 mins using butyrylthiocholine iodide as a substrate by Ellman's assay.
The test system of data set [2] is SH-SY5Y. The experiment in a line: Antioxidant activity in human SH-SY5Y cells assessed as inhibition of tert-butyl hydroperoxide-induced intracellular ROS production at 1 uM after 24 hrs using DCFH-DA by fluorescence assay (reference value: 82.4 +/- 6.6 %). It counts as functional. Set-up: scale not given: the % may be the effect or the level left.
In data set [3] the test system is SH-SY5Y. Put plainly: Antioxidant activity in human SH-SY5Y cells assessed as inhibition of tert-butyl hydroperoxide-induced intracellular ROS production at 10 uM after 24 hrs using DCFH-DA by fluorescence assay (reference value: 82.4 +/- 6.6 %). Format: functional. Set-up: scale not given: the % may be the effect or the level left.
Data set [4] has as its system SH-SY5Y. The experiment in a line: Antioxidant activity in human SH-SY5Y cells assessed as inhibition of tert-butyl hydroperoxide-induced intracellular ROS production at 5 uM after 24 hrs using DCFH-DA by fluorescence assay (reference value: 82.4 +/- 6.6 %). It counts as functional. Also noted: scale not given: the % may be the effect or the level left.
Data set [5] deals with SH-SY5Y. Put plainly: Cytotoxicity against human SH-SY5Y cells assessed as reduction in cell viability at 50 uM after 24 hrs by MTT assay. Format: cell-based. The gist of the method: (§1)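 Cells were SH-SY5Y, grown in DMEM with 10% fetal calf serum and 2 mM glutamine, seeded at 2 × 10^5 cells/well and allowed 24 h at 37 °C/5% CO2. Compound-containing media (0.1–50 µM) were applied for 24 h. After a PBS wash, cells took up MTT (5 mg/mL in PBS) for 4 h. Formazan was dissolved in isopropanol and read at 405 nm. Viability is given as % of control cells.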
(Tetrazolium dyes change colour on reduction, which living cells bring about.)

Data set [6] deals with SH-SY5Y. Put plainly: Antioxidant activity in human SH-SY5Y cells assessed as inhibition of tert-butyl hydroperoxide-induced intracellular ROS production at 50 uM after 24 hrs using DCFH-DA by fluorescence assay (reference value: 82.4 +/- 6.6 %). It counts as functional. Also noted: scale not given: the % may be the effect or the level left.
Data set [7] concerns SH-SY5Y. Put plainly: Cytotoxicity against human SH-SY5Y cells at 0.1 to 50 uM after 24 hrs by MTT assay. It counts as cell-based. The gist of the method:
as §1

Data set [8] addresses T1, Acetylcholinesterase. The experiment in a line: Inhibition of human AChE-induced amyloid beta (1 to 40) aggregation at 100 uM after 24 hrs by thioflavin T based fluorometric assay.

T1 sequence (P22303 whole entry): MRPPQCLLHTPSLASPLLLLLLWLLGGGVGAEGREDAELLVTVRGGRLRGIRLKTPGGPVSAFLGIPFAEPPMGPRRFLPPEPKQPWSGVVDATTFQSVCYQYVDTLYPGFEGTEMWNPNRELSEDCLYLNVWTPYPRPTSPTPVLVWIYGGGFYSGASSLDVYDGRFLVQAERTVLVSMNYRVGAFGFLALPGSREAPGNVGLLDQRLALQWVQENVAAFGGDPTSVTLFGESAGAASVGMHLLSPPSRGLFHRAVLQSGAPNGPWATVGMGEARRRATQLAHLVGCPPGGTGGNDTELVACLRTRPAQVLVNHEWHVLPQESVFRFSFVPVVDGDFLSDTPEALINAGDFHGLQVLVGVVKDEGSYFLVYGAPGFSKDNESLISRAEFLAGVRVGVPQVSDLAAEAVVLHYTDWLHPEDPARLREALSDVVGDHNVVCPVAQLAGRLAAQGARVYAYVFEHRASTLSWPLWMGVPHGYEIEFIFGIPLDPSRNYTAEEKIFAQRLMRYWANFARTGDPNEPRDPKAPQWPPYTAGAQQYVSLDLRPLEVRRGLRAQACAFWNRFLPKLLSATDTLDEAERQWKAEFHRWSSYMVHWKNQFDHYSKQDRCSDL
Chain of Cholinesterase (P06276 whole entry): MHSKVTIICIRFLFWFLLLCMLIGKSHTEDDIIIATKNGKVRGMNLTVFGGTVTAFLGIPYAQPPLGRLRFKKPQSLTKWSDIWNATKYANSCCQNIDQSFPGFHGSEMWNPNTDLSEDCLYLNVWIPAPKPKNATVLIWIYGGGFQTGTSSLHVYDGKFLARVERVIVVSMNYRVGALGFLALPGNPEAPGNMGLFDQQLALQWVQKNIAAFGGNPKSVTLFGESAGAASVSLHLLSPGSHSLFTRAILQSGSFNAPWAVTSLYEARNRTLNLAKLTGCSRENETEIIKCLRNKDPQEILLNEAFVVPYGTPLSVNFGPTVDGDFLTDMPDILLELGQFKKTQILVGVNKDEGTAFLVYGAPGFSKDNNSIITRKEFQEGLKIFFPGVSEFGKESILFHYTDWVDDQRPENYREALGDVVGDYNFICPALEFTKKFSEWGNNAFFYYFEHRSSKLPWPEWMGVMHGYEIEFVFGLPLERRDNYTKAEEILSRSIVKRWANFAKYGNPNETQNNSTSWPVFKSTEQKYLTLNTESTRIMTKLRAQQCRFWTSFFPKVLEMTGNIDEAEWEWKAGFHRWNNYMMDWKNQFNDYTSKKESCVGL

For `O=C(CCCC[C@H]1CCSS1)NCCCNc1c2c(nc3cc(Cl)ccc13)CCCC2`, the results for the half-inhibitory concentration (IC50) at Acetylcholinesterase [1] and at Cholinesterase were 0.471 nM and 12.1 nM, respectively.

With `O=C(CCCC[C@@H]1CCSS1)NCCCNc1c2c(nc3cc(Cl)ccc13)CCCC2`, the half-inhibitory concentration (IC50) (usually the concentration at which inhibition is half-maximal) on Cholinesterase came to 12.6 nM.

As for `O=C(CCCCc1cccs1)NCCCNc1c2c(nc3cc(Cl)ccc13)CCCC2`, the Activity in the data set on SH-SY5Y [2] amounted to 81%; in the data set with SH-SY5Y [3], 80.2%; in the data set with SH-SY5Y [4] it was 79.8%; in the data set on SH-SY5Y [5], 80%.

For `COc1cccc(C(C)N(C)CCCNC(=O)CCCCC2CCSS2)c1` (mixture of isomers), the Activity is 46.4% in the data set on SH-SY5Y [6]; 82.5% in the data set with SH-SY5Y [2]; 68.8% with SH-SY5Y [3]; 80% in the data set with SH-SY5Y [4]; “Non-toxic” with SH-SY5Y [7].

Consider `CC(c1cccc(OCCCNC(=O)CCCCC2CCSS2)c1)N(C)C` (mixture of isomers), for which the Activity with SH-SY5Y [6] is given as 34.4%; in the data set with SH-SY5Y [2], 80.3%; in the data set with SH-SY5Y [3], 48%; in the data set with SH-SY5Y [4] it was 76.8%; in the data set with SH-SY5Y [7], “Non-toxic”.

On to `COc1cc2nc(Cl)nc(NCCCNC(=O)CCCCC3CCSS3)c2cc1OC` (racemic), for which the Activity in the data set with SH-SY5Y [2] was 82%; in the data set with SH-SY5Y [3], 63.4%; in the data set with SH-SY5Y [4], 73.5%; with SH-SY5Y [5] it was 30%. The IC50 on Cholinesterase is 205000 nM.

For `CCN(CCCCCCNC(=O)CCCCC1CCSS1)Cc1ccccc1OC` (racemic), at Acetylcholinesterase [8], the inhibition (usually the drop in the measured response relative to a control, in per cent) was determined as 16.8%. In addition, the Activity with SH-SY5Y [6] is reported as 37.6%; with SH-SY5Y [2] it was 80.8%; with SH-SY5Y [3], 69.6%; with SH-SY5Y [4] it was 75.8%; with SH-SY5Y [7] it was “Non-toxic”.

As to `O=C(CCCCC1CCSS1)NCCCNc1c2c(nc3cc(Cl)ccc13)CCCC2` (racemic) [LIPOCRINE], the inhibition against Acetylcholinesterase [8] came to 61.8%. Besides, the Activity in the data set with SH-SY5Y [6] turned out to be 31%; with SH-SY5Y [2], 83.2%; in the data set with SH-SY5Y [3], 50%; in the data set with SH-SY5Y [4], 65%.
